Results as given in ChEMBL document CHEMBL4732169, “Design and synthesis of mycobacterial pks13 inhibitors: Conformationally rigid tetracyclic molecules” (Eur J Med Chem, 2021).
≈ marks a conversion by molar mass, not a printed value.

Legend:
Escherichia coli [1] = experiment: Antibacterial activity against Escherichia coli AB1157 assessed as inhibition of bacterial growth measured after 18 hrs by two fold serial dilution method; format: functional
Procedure, shortened: (§1)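 Bacteria grown overnight at 37 °C in TSB without antibiotics. Compound in DMSO was serially diluted two-fold to final […] and mixed with an equal volume of bacteria. MIC was read after 18 h at 37 °C; three experiments per condition.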

Bacillus subtilis = experiment: Antibacterial activity against Bacillus subtilis168 assessed as inhibition of bacterial growth measured after 18 hrs by two fold serial dilution method; format: functional; conditions: subsp. subtilis str. 168; procedure, shortened: as §1
Staphylococcus aureus = experiment: Antibacterial activity against Staphylococcus aureus Newman assessed as inhibition of bacterial growth measured after 18 hrs by two fold serial dilution method; format: functional; procedure, shortened: as §1
[2] = system: Mycobacterium tuberculosis; experiment: Antitubercular activity against drug susceptible Mycobacterium tuberculosis V4207 by MABA assay; format: functional
Procedure, shortened: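 Microplate alamar blue assay (MABA) against each Mtb strain, either H37Rv or a clinical isolate (drug-susceptible, MDR or XDR). MIC taken as the lowest concentration giving at least 90% reduction of the bacterial growth signal. Each value is the average of three individual measurements.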

Escherichia coli [3] = experiment: Antibacterial activity against Escherichia coli DH5-alpha assessed as inhibition of bacterial growth measured after 18 hrs by two fold serial dilution method; format: functional; procedure, shortened: as §1
[4] = system: Mycobacterium tuberculosis; experiment: Antitubercular activity against Mycobacterium tuberculosis H37Rv assessed as bacterial growth inhibition incubated for 4 days by MABA assay; format: functional; conditions: time 4 day
[5] = system: Mycobacterium tuberculosis; experiment: Binding affinity to wild type Mycobacterium tuberculosis Pks13-TE expressed in Escherichia coli BL21(DE3)pLysS assessed as change in melting temperature at protein to compound molar ratio of 1:5 incubated for 30 mins by nanoDSF assay
Procedure, shortened: (§2)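 Recombinant N-Mbp-His-tagged Pks13-TE domain of Mtb Pks13 (Rv3800c), expressed in E. coli BL21(DE3)pLysS after 0.5 mM IPTG induction and purified to >95%. Protein was incubated with compound (stock in DMSO) in 100 mM NaCl, 20 mM Tris-HCl pH 8.0 for 30 min, with a DMSO blank. nanoDSF ramp 30–90 °C at 2 °C/min, read as the F350/F330 ratio. Tm shift averaged from three measurements.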

[6] = system: Mycobacterium tuberculosis; experiment: Binding affinity to wild type Mycobacterium tuberculosis Pks13-TE expressed in Escherichia coli BL21(DE3)pLysS assessed as change in melting temperature at protein to compound molar ratio of 1:10 incubated for 30 mins by nanoDSF assay; procedure, shortened: as §2
Vero = experiment: Cytotoxicity against African green monkey Vero cells incubated for 72 hrs in DEME medium; format: cell-based; conditions: Chlorocebus sabaeus
[7] = Selective index, ratio of CC50 for African green monkey Vero cells to IC50 for Mycobacterium tuberculosis H37Rv
Procedure, shortened: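 Vero (African green monkey kidney) cytotoxicity measured by alamar blue assay to give IC50. SI calculated as IC50(Vero)/MIC(H37Rv).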

[8] = system: Mycobacterium tuberculosis; experiment: Inhibition of Mycobacterium tuberculosis Pks13-TE using 4-MUH as substrate by measuring fluorescence product for every 10 mins for 60 mins
Procedure, shortened: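 Pks13-TE thioesterase activity measured with the fluorogenic substrate 4-methylumbelliferyl heptanoate at 20 µM final, in 0.1 M Tris-HCl pH 7.0. Compound was serially diluted from 20 µM down to about 0.0195 µM, or DMSO was added. Points were run in triplicate and averaged to build concentration-response curves for IC50.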

[9] = system: Mycobacterium tuberculosis; experiment: Potency index, ratio of MIC for TAM16 to MICfor test compound for antitubercular activity against Mycobacterium tuberculosis H37Rv assessed as bacterial growth inhibition incubated for 4 days by MABA assay; format: functional; conditions: time 4 day

Structure (SMILES): NC[C@H]1O[C@H](O[C@H]2[C@H](O)[C@@H](O[C@H]3O[C@H](CO)[C@@H](O)[C@H](N)[C@H]3O)[C@H](N)C[C@@H]2N)[C@H](O)[C@@H](O)[C@@H]1O [KANAMYCIN]
- MIC (Escherichia coli [1]): 9.39 mg/L (≈ 19.4 µM)
- MIC (Bacillus subtilis): 9.39 mg/L (≈ 19.4 µM)
- MIC (Staphylococcus aureus): 2.34 mg/L (≈ 4.83 µM)
- MIC=<90 [2]: 2 mg/L (≈ 4.13 µM)
- MIC (Escherichia coli [3]): 2.34 mg/L (≈ 4.83 µM)

Structure (SMILES): CCOC(=O)c1c(-c2ccccc2)[nH]c2ccc(O)c(CN3CCCCC3)c12
- MIC=<90 [4]: >32 mg/L

Structure (SMILES): COc1ccc2c(c1)[nH]c(=O)c1c2oc2ccc(O)c(CN3CCCCC3)c21
- ΔTm [5]: 8.7 °C
- ΔTm [6]: 9 °C
- IC50 (Vero): 64 mg/L (≈ 169 µM)
- MIC=<90 [4]: 0.25 mg/L (≈ 0.661 µM)
- Ratio CC50/IC50 [7]: 256

Structure (SMILES): COc1cc2c(cc1C(=O)N1CCCCC1)oc1c3ccccc3oc(=O)c21
- MIC=<90 [4]: >64 mg/L

Structure (SMILES): CNC(=O)c1c(-c2ccc(O)cc2)oc2ccc(O)c(CN3CCCCC3)c12
- MIC=<90 [4]: 0.0313 mg/L (≈ 0.0823 µM)

Structure (SMILES): O=c1oc2ccccc2c2sc3ccc(O)c(CN4CCCCC4)c3c12
- ΔTm [5]: 7.9 °C
- ΔTm [6]: 9.1 °C
- MIC=<90 [4]: 1 mg/L (≈ 2.74 µM)

Structure (SMILES): O=c1[nH]c2cc(Cl)ccc2c2oc3ccc(O)c(CN4CCCCC4)c3c12
- IC50 (Vero): 32 mg/L (≈ 83.6 µM)
- MIC=<90 [4]: 0.5 mg/L (≈ 1.31 µM)
- Ratio CC50/IC50 [7]: 64

Structure (SMILES): O=c1oc2ccccc2c2oc3ccc(O)c(CN4CCCCC4)c3c12
- MIC=<90 [4]: 0.125 mg/L (≈ 0.358 µM)

Structure (SMILES): O=c1[nH]c2ccc(Cl)cc2c2oc3ccc(O)c(CN4CCCCC4)c3c12
- MIC=<90 [4]: 1 mg/L (≈ 2.61 µM)

Structure (SMILES): O=c1[nH]c2c(F)cccc2c2oc3ccc(O)c(CN4CCCCC4)c3c12
- MIC=<90 [4]: 0.5 mg/L (≈ 1.36 µM)

Structure (SMILES): O=c1[nH]c2cc(Br)ccc2c2oc3ccc(O)c(CN4CCCCC4)c3c12
- IC50 (Vero): 64 mg/L (≈ 150 µM)
- MIC=<90 [4]: 0.5 mg/L (≈ 1.17 µM)
- Ratio CC50/IC50 [7]: 128

Structure (SMILES): O=c1oc2ccccc2c2oc3cc(Br)c(O)c(CN4CCCCC4)c3c12
- MIC=<90 [4]: >64 mg/L

Structure (SMILES): CN(C)[C@@H]1C(O)=C(C(N)=O)C(=O)[C@@]2(O)C(O)=C3C(=O)c4c(O)cccc4[C@@](C)(O)[C@H]3C[C@@H]12 [TETRACYCLINE]
- MIC (Escherichia coli [1]): 1.56 mg/L (≈ 3.51 µM)
- MIC (Bacillus subtilis): > 25 mg/L
- MIC (Staphylococcus aureus): 0.2 mg/L (≈ 0.45 µM)
- MIC (Escherichia coli [3]): 0.78 mg/L (≈ 1.76 µM)

Structure (SMILES): CCOC(=O)c1c(-c2ccccc2)oc2ccc(O)c(CN3CCCCC3)c12
- INH [8]: 4.6 µM
- MIC=<90 [4]: 2 mg/L (≈ 5.27 µM)

Structure (SMILES): CCOC(=O)c1c(-c2ccccc2)oc2cc(C(=O)N3CCCCC3)c(OC)cc12
- MIC=<90 [4]: >64 mg/L

Structure (SMILES): COc1ccc2oc3c4ccccc4oc(=O)c3c2c1C(=O)N1CCCCC1
- MIC=<90 [4]: >64 mg/L

Structure (SMILES): O=c1oc2cc(O)ccc2c2oc3ccc(O)c(CN4CCCCC4)c3c12
- Ratio [9]: 8
- MIC=<90 [4]: 0.0039 mg/L (≈ 0.0107 µM)

Structure (SMILES): O=c1[nH]c2cc(O)ccc2c2oc3ccc(O)c(CN4CCCCC4)c3c12
- MIC (Escherichia coli [1]): > 25 mg/L
- MIC (Bacillus subtilis): > 25 mg/L
- ΔTm [5]: 7.5 °C
- INH [8]: 0.58 µM
- MIC (Staphylococcus aureus): > 25 mg/L
- MIC=<90 [2]: 0.0313 mg/L (≈ 0.0859 µM)
- ΔTm [6]: 9.4 °C
- IC50 (Vero): 4 mg/L (≈ 11 µM)
- MIC=<90 [4]: 0.0313 mg/L (≈ 0.0859 µM)
- Ratio CC50/IC50 [7]: 64
- MIC (Escherichia coli [3]): > 25 mg/L

Structure (SMILES): CCNC(=O)c1c(-c2ccc(F)cc2)oc2ccc(O)c(CN3CCCCC3)c12
- MIC=<90 [4]: 4 mg/L (≈ 10.1 µM)

Structure (SMILES): O=c1[nH]c2c(Cl)cccc2c2oc3ccc(O)c(CN4CCCCC4)c3c12
- MIC=<90 [4]: 1 mg/L (≈ 2.61 µM)

Structure (SMILES): O=c1oc2ccccc2c2[nH]c3ccc(O)c(CN4CCCCC4)c3c12
- ΔTm [5]: 0.8 °C
- ΔTm [6]: 3.1 °C
- MIC=<90 [4]: 32 mg/L (≈ 91.8 µM)

Structure (SMILES): C[C@H]1COc2c(N3CCN(C)CC3)c(F)cc3c(=O)c(C(=O)O)cn1c23.C[C@H]1COc2c(N3CCN(C)CC3)c(F)cc3c(=O)c(C(=O)O)cn1c23.O [LEVOFLOXACIN]
- MIC=<90 [2]: 0.125 mg/L

Structure (SMILES): CCOC(=O)c1c(-c2ccccc2)oc2cc(Br)c(O)c(CN3CCCCC3)c12
- MIC=<90 [4]: 32 mg/L (≈ 69.8 µM)

Structure (SMILES): CCNC(=O)c1c(-c2ccccc2)oc2ccc(O)c(CN3CCCCC3)c12
- MIC=<90 [4]: 4 mg/L (≈ 10.6 µM)

Structure (SMILES): O=c1[nH]c2cc(F)ccc2c2oc3ccc(O)c(CN4CCCCC4)c3c12
- IC50 (Vero): 16 mg/L (≈ 43.7 µM)
- MIC=<90 [4]: 0.5 mg/L (≈ 1.36 µM)
- Ratio CC50/IC50 [7]: 32

Structure (SMILES): O=c1[nH]c2ccccc2c2oc3ccc(O)c(CN4CCCCC4)c3c12
- ΔTm [5]: 9.6 °C
- ΔTm [6]: 10.2 °C
- MIC=<90 [4]: 0.25 mg/L (≈ 0.718 µM)

Structure (SMILES): NNC(=O)c1ccncc1 [ISONIAZID]
- MIC=<90 [2]: 0.04 mg/L (≈ 0.292 µM)

Structure (SMILES): O=c1[nH]c2ccc(F)cc2c2oc3ccc(O)c(CN4CCCCC4)c3c12
- IC50 (Vero): 16 mg/L (≈ 43.7 µM)
- MIC=<90 [4]: 1 mg/L (≈ 2.73 µM)
- Ratio CC50/IC50 [7]: 16

Structure (SMILES): COc1ccc2[nH]c(=O)c3c(oc4ccc(O)c(CN5CCCCC5)c43)c2c1
- MIC=<90 [4]: 4 mg/L (≈ 10.6 µM)

Structure (SMILES): CCOC(=O)c1c(-c2ccccc2)oc2ccc(OC)c(C(=O)N3CCCCC3)c12
- MIC=<90 [4]: >64 mg/L

Structure (SMILES): CC1COc2c(N3CCN(C)CC3)c(F)cc3c(=O)c(C(=O)O)cn1c23 (stereo not drawn) [OFLOXACIN]
- MIC=<90 [2]: 0.5 mg/L (≈ 1.38 µM)

Structure (SMILES): O=c1[nH]c2ccc(O)cc2c2oc3ccc(O)c(CN4CCCCC4)c3c12
- ΔTm [5]: 7.4 °C
- ΔTm [6]: 8.5 °C
- IC50 (Vero): 16 mg/L (≈ 43.9 µM)
- MIC=<90 [4]: 1 mg/L (≈ 2.74 µM)
- Ratio CC50/IC50 [7]: 16

Structure (SMILES): CCNC(=O)c1c(-c2ccc(OC)cc2)oc2ccc(O)c(CN3CCCCC3)c12
- MIC=<90 [4]: 2 mg/L (≈ 4.9 µM)

Structure (SMILES): CN[C@H](CC(C)C)C(=O)N[C@H]1C(=O)N[C@@H](CC(N)=O)C(=O)N[C@H]2C(=O)N[C@H]3C(=O)N[C@H](C(=O)N[C@H](C(=O)O)c4cc(O)cc(O)c4-c4cc3ccc4O)[C@H](O)c3ccc(c(Cl)c3)Oc3cc2cc(c3O[C@@H]2O[C@H](CO)[C@@H](O)[C@H](O)[C@H]2O[C@H]2C[C@](C)(N)[C@H](O)[C@H](C)O2)Oc2ccc(cc2Cl)[C@H]1O [VANCOMYCIN]
- MIC (Escherichia coli [1]): > 25 mg/L
- MIC (Bacillus subtilis): > 25 mg/L
- MIC (Staphylococcus aureus): 0.39 mg/L (≈ 0.269 µM)
- MIC (Escherichia coli [3]): > 25 mg/L

Structure (SMILES): O=c1[nH]c2ccc(Br)cc2c2oc3ccc(O)c(CN4CCCCC4)c3c12
- MIC=<90 [4]: 32 mg/L (≈ 74.9 µM)

Structure (SMILES): CCOC(=O)c1c(-c2ccccc2)sc2ccc(O)c(CN3CCCCC3)c12
- ΔTm [5]: 3.2 °C
- ΔTm [6]: 3.3 °C
- MIC=<90 [4]: 16 mg/L (≈ 40.5 µM)

Structure (SMILES): CO[C@H]1/C=C/O[C@@]2(C)Oc3c(C)c(O)c4c(O)c(c(/C=N/N5CCN(C)CC5)c(O)c4c3C2=O)NC(=O)/C(C)=C\C=C\[C@H](C)[C@H](O)[C@@H](C)[C@@H](O)[C@@H](C)[C@H](OC(C)=O)[C@@H]1C [RIFAMPIN]
- MIC=<90 [2]: 0.0625 mg/L (≈ 0.0759 µM)
